Data: ChEMBL document CHEMBL4219150, “Fragment-Based Approach to Targeting Inosine-5'-monophosphate Dehydrogenase (IMPDH) from Mycobacterium tuberculosis” (J Med Chem, 2018)
In brackets after ≈: the same amount, converted by molar mass.

Target: Inosine-5'-monophosphate dehydrogenase (Mycobacterium tuberculosis (strain ATCC 25618 / H37Rv)) (UniProt P9WKI7)
Test: Uncompetitive inhibition of Mycobacterium tuberculosis H37Rv IMPDH assessed as reduction in NADH production preincubated for 5 mins followed by substrate IMP addition at increasing concentration measured for 32 mins in presence of a constant concentration of NAD+ by Lineweaver-Burk plot analysis
Details: not given

Inosine-5'-monophosphate dehydrogenase (Mycobacterium tuberculosis (strain ATCC 25618 / H37Rv)), sequence (P9WKI7 whole entry): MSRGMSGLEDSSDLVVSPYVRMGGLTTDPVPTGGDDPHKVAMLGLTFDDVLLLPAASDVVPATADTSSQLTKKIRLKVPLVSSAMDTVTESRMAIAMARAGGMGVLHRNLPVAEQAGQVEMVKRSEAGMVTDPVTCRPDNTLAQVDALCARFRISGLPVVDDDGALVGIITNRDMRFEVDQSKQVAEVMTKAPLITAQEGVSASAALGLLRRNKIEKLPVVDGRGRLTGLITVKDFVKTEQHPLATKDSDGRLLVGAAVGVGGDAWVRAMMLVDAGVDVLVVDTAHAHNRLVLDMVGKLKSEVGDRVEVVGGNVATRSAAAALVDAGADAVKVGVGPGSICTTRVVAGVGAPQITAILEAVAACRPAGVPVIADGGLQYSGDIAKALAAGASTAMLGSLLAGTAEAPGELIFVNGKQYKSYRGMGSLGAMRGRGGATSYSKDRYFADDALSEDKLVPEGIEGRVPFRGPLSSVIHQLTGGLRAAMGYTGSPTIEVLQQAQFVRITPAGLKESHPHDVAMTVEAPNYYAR

SMILES	alphaKi [µM]
COc1ccc(OC(C)C(=O)Nc2ccc(I)cc2)cc1 (stereo not given)	0.603

System: Mycobacterium tuberculosis
Test: Antibacterial activity against Mycobacterium tuberculosis after 7 days by Alamar Blue assay
Format: functional
Details: 168 h
Procedure, shortened: (§1)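 Mtb H37Rv grown to mid-exponential phase in Middlebrook 7H9 with OADC, 0.2% glycerol, 0.05% Tween-80. Compounds in DMSO (1%) tested at 8 concentrations; rifampin and isoniazid as positive controls. ~10^5 bacteria per well, 37°C for 7 d, then Alamar Blue for a further 24 h at 37°C. Fluorescence read at ex 544/em 590 nm. Data normalised to min/max inhibition controls; MIC90 taken from the dose-response curve.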

SMILES	MIC [µM]
COc1ccc(OC(C)C(=O)Nc2ccc(I)cc2)cc1 (stereo not given)	12.5 (≈ 4.97 µg/mL)

System: Mycobacterium tuberculosis
Test: Antibacterial activity against Mycobacterium tuberculosis H37Rv assessed as inhibition of bacterial growth after 7 days by alamar blue fluorescence-based broth microdilution assay
Format: functional
Details: 168 h
Procedure, shortened: as §1

SMILES	MIC90 [µM]
CC(Oc1ccc(-c2cn(C)cn2)cc1)C(=O)Nc1nc(-c2ccc(I)cc2)c[nH]1 (stereo not given)	≥ 50
COc1ccc(-c2c[nH]c(NC(=O)C(C)Oc3ccc(-c4cn(C)cn4)cc3)n2)cc1 (stereo not given)	≥ 50
CC(Oc1ccc(-c2cn(C)cn2)cc1)C(=O)Nc1ccc(I)cc1 (stereo not given)	≥ 50
CC(Oc1ccc(-c2cn(C)cn2)cc1)C(=O)Nc1ccccc1 (stereo not given)	≥ 50
CC(Oc1ccc(-c2cn(C)cn2)cc1)C(=O)Nc1nc(-c2ccc(Br)cc2)c[nH]1 (stereo not given)	≥ 50
CC(Oc1ccc(-c2cn(C)cn2)cc1)C(=O)Nc1nc(-c2ccc(N3CCOCC3)cc2)c[nH]1 (stereo not given)	≥ 50
CC(Oc1ccc(-c2cn(C)cn2)cc1)C(=O)Nc1nc(-c2ccccc2)c[nH]1 (stereo not given)	≥ 50
CC(Oc1ccc(-c2cn(C)cn2)cc1)C(=O)Nc1nc(-c2ccc(Br)cc2)co1 (stereo not given)	≥ 50
C[C@H](Oc1ccc(-c2cn(C)cn2)cc1)C(=O)Nc1nc(-c2ccc(Br)cc2)c[nH]1	≥ 50

System: Mycobacterium tuberculosis
Test: Antibacterial activity against Mycobacterium tuberculosis ATCC 27294 after 7 days by broth microdilution method
Format: functional
Details: ATCC 27294, 168 h

SMILES	MIC [µM]
C=C(C)c1cccc(C(C)(C)NC(=O)Nc2ccc(Cl)c(C(=O)N(C)C)c2)c1	5 (≈ 2 µg/mL)
COc1c(C)c2c(c(O)c1C/C=C(\C)Cn1cc(COC[C@H]3O[C@@H](n4cnc5c(N)ncnc54)[C@H](O)[C@@H]3O)nn1)C(=O)OC2	100 (≈ 60.9 µg/mL)

System: Mycobacterium tuberculosis
Test: Antibacterial activity against Mycobacterium tuberculosis
Format: functional
Details: not given
Procedure, shortened: as §1

SMILES	MIC [µM]
Cc1n[nH]c(C)c1S(=O)(=O)Nc1ccc2c[nH]nc2c1	2 (≈ 0.583 µg/mL)
O=C(C1CCCCC1)N1CCN(S(=O)(=O)c2ccc3cnccc3c2)CC1	1.9 (≈ 0.736 µg/mL)
